Laboratory results published in ChEMBL document CHEMBL1250435, “Synthesis of a series of caffeic acid phenethyl amide (CAPA) fluorinated derivatives: comparison of cytoprotective effects to caffeic acid phenethyl ester (CAPE)” (Bioorg Med Chem, 2010).
Active and inactive are the calls of the source. No cut-off for these calls is given here.

Columns and labels:
[1] = tested on: HUVEC; test: Cytoprotective activity against H2O2-induced oxidative stress in HUVEC cells after 18 hrs by Cell-Titer Blue assay; assay type: functional, cell-based; settings: Homo sapiens
Method in brief: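 Confluent HUVEC (population doublings 2–5, gelatin-coated 96-well) pretreated 5 h at 37 °C with compound at 1, 5, 20, 40 and 60 µM (DMSO stock diluted in MCDB 131), washed twice, exposed to 2 mM H2O2 for 1 h at 37 °C, then 18 h recovery in complete MCDB 131. Viability by 10% CellTiter-Blue fluorescence. % cytoprotection = (well − DMSO+H2O2 mean)/DMSO-only mean. EC50 by linear regression of first three points.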

[2] = tested on: HUVEC; test: Cytoprotective activity against H2O2-induced oxidative stress in HUVEC cells at 20 uM after 18 hrs by Cell-Titer Blue assay; assay type: functional, cell-based; settings: Homo sapiens
Method in brief: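 Confluent HUVEC (passage doublings 2–5) incubated 5 h at 37 °C with compound at 20 µM in MCDB 131 (from DMSO stock), washed twice with MCDB 131, then 2 mM H2O2 for 1 h at 37 °C. H2O2 removed, cells recovered 18 h in complete medium. Viability by 10% CellTiter-Blue fluorescence, compared with vehicle+H2O2 and unexposed cells. Mean ± SD, ANOVA with Tukey-Kramer.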

[3] = tested on: HUVEC; test: Cytotoxicity against HUVEC cells at 10 to 60 uM after 24 hrs by Cell-Ttiter blue assay; assay type: cell-based; settings: human
Method in brief: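 Confluent HUVEC (population doublings 2–5) exposed 24 h at 37 °C to compound at 10, 20, 40 or 60 µM, diluted from DMSO stock into MCDB 131 (vehicle 0.1% DMSO). Medium replaced with 10% CellTiter-Blue for 2 h at 37 °C, fluorescence read at ex 545/em 590 nm. Viability expressed as % of vehicle control; below 90% of control scored toxic.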

Compound	EC50 [1]	Activity [2]	Activity [3]
O=C(/C=C/c1ccc(O)c(O)c1)OCCc1ccccc1 [CAFFEIC ACID PHENETHYL ESTER]	8 µM	–	–
O=C(/C=C/c1ccc(O)c(F)c1)NCCc1ccccc1	–	Active	–
O=C(/C=C/c1ccc(O)c(O)c1)NCCc1ccccc1 [CAFFEIC ACID PHENETHYL AMIDE]	2 µM	–	–
O=C(/C=C/c1cc(O)c(O)c(F)c1)NCCc1ccccc1	–	Active	Toxic
O=C(/C=C/c1cc(O)c(O)cc1F)NCCc1ccccc1	–	Active	–
